Source: BindingDB's records for doi:10.1021/jm00031a021 (Tap Pharmaceuticals, 1994)

The compounds below were run against T1, Gonadotropin-releasing hormone receptor (Rattus norvegicus, UniProt P30969) (assay: Inhibition of the in vitro binding of [125I]-labeled leuprolide to the rat pituitary luteinizing hormone releasing hormone (LHRH) receptor.).
T1 sequence (P30969 whole entry): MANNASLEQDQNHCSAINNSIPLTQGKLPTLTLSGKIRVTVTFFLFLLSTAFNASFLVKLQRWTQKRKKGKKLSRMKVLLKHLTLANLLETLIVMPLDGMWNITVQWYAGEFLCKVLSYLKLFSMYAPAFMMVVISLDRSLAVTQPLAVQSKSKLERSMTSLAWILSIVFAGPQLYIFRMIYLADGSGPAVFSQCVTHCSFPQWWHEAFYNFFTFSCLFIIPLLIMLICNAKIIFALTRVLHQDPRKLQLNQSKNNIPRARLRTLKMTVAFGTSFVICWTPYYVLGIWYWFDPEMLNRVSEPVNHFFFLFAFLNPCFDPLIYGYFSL
Outline: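 Rat pituitary LHRH receptor binding with 125I-labeled leuprolide as radioligand. pKI is the negative log of the analogue concentration inhibiting 50% of tracer binding. Compounds tested as TFA salts.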
Work on CCNC(=O)[C@H]1CCCN1C(=O)[C@H](CCCN=C(N)N)NC(=O)[C@H](CC(C)C)NC(=O)[C@@H](Cc1c[nH]c2ccccc12)NC(=O)[C@H](Cc1ccc(O)cc1)N(C)C(=O)[C@H](CO)NC(=O)[C@H](Cc1c[nH]c2ccccc12)NC(=O)CCc1ccc(F)cc1 yielded a Ki of 0.033 nM.
CCNC(=O)[C@H]1CCCN1C(=O)[C@H](CCCN=C(N)N)NC(=O)[C@H](CC(C)C)NC(=O)[C@@H](CCCCNC(=O)c1cccnc1)NC(=O)[C@H](Cc1ccc(O)cc1)N(C)C(=O)[C@H](CO)NC(=O)[C@H](Cc1c[nH]c2ccccc12)NC(=O)CCc1ccc(F)cc1 showed a Ki of 0.017 nM.
Compound CCNC(=O)[C@H]1CCCN1C(=O)[C@H](CCCN=C(N)N)NC(=O)[C@H](CC(C)C)NC(=O)[C@@H](Cc1c[nH]c2ccccc12)NC(=O)[C@H](Cc1ccc(O)cc1)NC(=O)[C@H](CO)NC(=O)C(Cc1cccc2ccccc12)NC(=O)CCc1ccc(F)cc1 (some centres not stated) has a Ki of 0.017 nM.
Work on CCNC(=O)[C@H]1CCCN1C(=O)[C@H](CCCN=C(N)N)NC(=O)[C@H](CC(C)C)NC(=O)[C@@H](CCCCNC(=O)c1cccnc1)NC(=O)[C@H](Cc1ccc(O)cc1)N(C)C(=O)[C@H](CO)NC(=O)[C@H](Cc1c[nH]c2ccccc12)NC(=O)CCc1ccc(F)cc1F yielded a Ki of 0.02 nM.
CCNC(=O)[C@H]1CCCN1C(=O)[C@H](CCCN=C(N)N)NC(=O)[C@H](CC(C)C)NC(=O)[C@@H](CCCCNC(=O)c1cccnc1)NC(=O)[C@H](Cc1ccc(O)cc1)N(C)C(=O)[C@H](CO)NC(=O)[C@H](Cc1c[nH]c2ccccc12)NC(=O)CCc1ccc(Cl)cc1 gave a Ki of 0.02 nM.
With CCNC(=O)[C@H]1CCCN1C(=O)[C@H](CCCN=C(N)N)NC(=O)[C@H](CC(C)C)NC(=O)[C@@H](Cc1c[nH]c2ccccc12)NC(=O)[C@H](Cc1ccc(O)cc1)NC(=O)[C@H](CO)NC(=O)[C@H](Cc1c[nH]c2ccccc12)NC(=O)CCc1ccc(Cl)cc1 the Ki was 0.076 nM.
In the case of CCNC(=O)[C@@H]1CCCN1C(=O)[C@H](CCCN=C(N)N)NC(=O)[C@H](CC(C)C)NC(=O)[C@@H](Cc1c[nH]c2ccccc12)NC(=O)[C@H](Cc1ccc(O)cc1)NC(=O)[C@H](CO)NC(=O)[C@H](Cc1c[nH]c2ccccc12)NC(=O)CCc1ccc(F)c(F)c1, the Ki is reported as 0.052 nM.
Compound CCNC(=O)[C@@H]1CCCN1C(=O)[C@H](CCCN=C(N)N)NC(=O)[C@H](CC(C)C)NC(=O)[C@@H](Cc1c[nH]c2ccccc12)NC(=O)[C@H](Cc1ccc(O)cc1)NC(=O)[C@H](CO)NC(=O)[C@H](Cc1c[nH]c2ccccc12)NC(=O)CCc1ccc(C(F)(F)F)cc1 has a Ki of 0.275 nM.
For CC(C)C[C@H](NC(=O)[C@@H](CCCCNC(=O)c1cccnc1)NC(=O)[C@H](Cc1ccc(O)cc1)N(C)C(=O)[C@H](CO)NC(=O)[C@H](Cc1cccc2ccccc12)NC(=O)CCc1ccc(F)cc1)C(=O)N[C@@H](CCCCNC(C)C)C(=O)N1CCC[C@@H]1C(=O)O, the Ki was 0.537 nM.
CCNC(=O)[C@H]1CCCN1C(=O)[C@H](CCCN=C(N)N)NC(=O)[C@H](CC(C)C)NC(=O)[C@@H](CCCCNC(=O)c1cccnc1)NC(=O)[C@H](Cc1ccc(O)cc1)NC(=O)[C@H](CO)NC(=O)C(Cc1c[nH]c2ccccc12)NC(=O)CCc1ccc(F)cc1 (some centres not stated) showed a Ki of 0.347 nM.
With CCNC(=O)[C@@H]1CCCN1C(=O)[C@H](CCCN=C(N)N)NC(=O)[C@H](CC(C)C)NC(=O)[C@@H](Cc1c[nH]c2ccccc12)NC(=O)[C@H](Cc1ccc(O)cc1)NC(=O)[C@H](CO)NC(=O)[C@H](Cc1c[nH]c2ccccc12)NC(=O)c1cc2ccccc2[nH]1 the Ki was 17 nM.
Work on CCNC(=O)[C@@H]1CCCN1C(=O)[C@H](CCCN=C(N)N)NC(=O)[C@H](CC(C)C)NC(=O)[C@@H](Cc1c[nH]c2ccccc12)NC(=O)[C@H](Cc1ccc(O)cc1)NC(=O)[C@H](CO)NC(=O)[C@@H](Cc1c[nH]c2ccccc12)NC(=O)c1cc2ccccc2[nH]1 yielded a Ki of 0.076 nM.
CCNC(=O)[C@H]1CCCN1C(=O)[C@H](CCCN=C(N)N)NC(=O)[C@H](CC(C)C)NC(=O)[C@@H](Cc1c[nH]c2ccccc12)NC(=O)[C@H](Cc1ccc(O)cc1)NC(=O)[C@H](CO)NC(=O)[C@H](Cc1cccc2ccccc12)NC(=O)CCc1ccc(F)cc1 showed a Ki of 0.017 nM.
In the case of CCNC(=O)[C@H]1CCCN1C(=O)[C@H](CCCN=C(N)N)NC(=O)[C@H](CC(C)C)NC(=O)[C@@H](Cc1ccc(O)cc1)NC(=O)[C@@H](Cc1ccc(O)cc1)NC(=O)[C@H](CO)NC(=O)[C@@H](Cc1c[nH]c2ccccc12)NC(=O)CCc1ccc(F)cc1, the Ki is reported as 0.01 nM.
CCNC(=O)[C@H]1CCCN1C(=O)[C@H](CCCN=C(N)N)NC(=O)[C@H](CC(C)C)NC(=O)[C@@H](Cc1ccc(Cl)cc1)NC(=O)[C@H](Cc1ccc(O)cc1)NC(=O)[C@H](CO)NC(=O)[C@H](Cc1c[nH]c2ccccc12)NC(=O)CCc1ccc(F)cc1 gave a Ki of 0.018 nM.
With CCNC(=O)[C@H]1CCCN1C(=O)[C@H](CCCN=C(N)N)NC(=O)[C@H](CC(C)C)NC(=O)[C@@H](Cc1c[nH]c2ccccc12)NC(=O)[C@H](Cc1ccc(O)cc1)NC(=O)[C@H](CO)N(C)C(=O)[C@H](Cc1c[nH]c2ccccc12)NC(=O)CCc1ccc(F)cc1 the Ki was 0.135 nM.
With CCNC(=O)[C@H]1CCCN1C(=O)[C@H](CCCN=C(N)N)NC(=O)[C@H](CC(C)C)NC(=O)[C@@H](CCCCNC(=O)c1cccnc1)NC(=O)[C@H](Cc1ccc(O)cc1)N(C)C(=O)[C@H](CO)NC(=O)[C@H](Cc1c[nH]c2ccccc12)NC(=O)CCc1cccc(F)c1 the Ki was 0.026 nM.
CCNC(=O)[C@@H]1CCCN1C(=O)[C@H](CCCN=C(N)N)NC(=O)[C@H](CC(C)C)NC(=O)[C@@H](Cc1c[nH]c2ccccc12)NC(=O)[C@H](Cc1ccc(O)cc1)NC(=O)[C@H](CO)NC(=O)[C@H](Cc1c[nH]c2ccccc12)NC(=O)CCc1cccc(F)c1 showed a Ki of 1.35 nM.
CCNC(=O)[C@@H]1CCCN1C(=O)[C@H](CCCN=C(N)N)NC(=O)[C@H](CC(C)C)NC(=O)[C@@H](Cc1c[nH]c2ccccc12)NC(=O)[C@H](Cc1ccc(O)cc1)NC(=O)[C@H](CO)NC(=O)[C@H](Cc1c[nH]c2ccccc12)NC(=O)CCc1ccc(F)cc1F gave a Ki of 0.04 nM.
CCNC(=O)[C@@H]1CCCN1C(=O)[C@H](CCCN=C(N)N)NC(=O)[C@H](CC(C)C)NC(=O)[C@@H](Cc1c[nH]c2ccccc12)NC(=O)[C@H](Cc1ccc(O)cc1)NC(=O)[C@H](CO)NC(=O)[C@H](Cc1c[nH]c2ccccc12)NC(=O)c1cc2cc(F)ccc2[nH]1 showed a Ki of 12.3 nM.
With CCNC(=O)[C@H]1CCCN1C(=O)[C@H](CCCN=C(N)N)NC(=O)[C@H](CC(C)C)NC(=O)[C@@H](CCCCNC(=O)c1cccnc1)NC(=O)[C@H](Cc1ccc(O)cc1)NC(=O)[C@H](CO)NC(=O)[C@H](Cc1c[nH]c2ccccc12)NC(=O)CCc1ccc(F)cc1 the Ki was 0.023 nM.
CCNC(=O)[C@@H]1CCCN1C(=O)[C@H](CCCN=C(N)N)NC(=O)[C@H](CC(C)C)NC(=O)[C@@H](Cc1c[nH]c2ccccc12)NC(=O)[C@H](Cc1ccc(O)cc1)NC(=O)[C@H](CO)NC(=O)[C@H](Cc1ccc(O)cc1)NC(=O)CCc1ccc(F)cc1 gave a Ki of 0.022 nM.
CCNC(=O)[C@H]1CCCN1C(=O)[C@H](CCCN=C(N)N)NC(=O)[C@H](CC(C)C)NC(=O)[C@@H](Cc1ccc(O)cc1)NC(=O)[C@@H](Cc1ccc(O)cc1)NC(=O)[C@H](CO)NC(=O)[C@H](Cc1c[nH]c2ccccc12)NC(=O)CCc1ccc(F)cc1 was tested, and the Ki was 0.038 nM.
Work on CCNC(=O)[C@H]1CCCN1C(=O)[C@H](CCCN=C(N)N)NC(=O)[C@H](CC(C)C)NC(=O)[C@@H](Cc1c[nH]c2ccccc12)NC(=O)[C@H](Cc1ccc(O)cc1)NC(=O)[C@H](CO)NC(=O)[C@H](Cc1c[nH]c2ccccc12)NC(=O)[C@@H](N)Cc1ccccc1 yielded a Ki of 83.2 nM.
Compound CCNC(=O)[C@@H]1CCCN1C(=O)[C@H](CCCN=C(N)N)NC(=O)[C@H](CC(C)C)NC(=O)[C@@H](Cc1c[nH]c2ccccc12)NC(=O)[C@H](Cc1ccc(O)cc1)NC(=O)[C@H](CO)NC(=O)[C@H](Cc1c[nH]c2ccccc12)NC(=O)Cc1ccc(C(F)(F)F)cc1 has a Ki of 0.646 nM.
Compound CCNC(=O)[C@H]1CCCN1C(=O)[C@H](CCCCNC(C)C)NC(=O)[C@H](CC(C)C)NC(=O)[C@@H](CCCCNC(=O)c1cccnc1)NC(=O)[C@H](Cc1ccc(O)cc1)N(C)C(=O)[C@H](CO)NC(=O)[C@H](Cc1cccc2ccccc12)NC(=O)CCc1ccc(F)cc1 has a Ki of 0.002 nM.
CCNC(=O)[C@@H]1CCCN1C(=O)[C@H](CCCN=C(N)N)NC(=O)[C@H](CC(C)C)NC(=O)[C@@H](Cc1c[nH]c2ccccc12)NC(=O)[C@H](Cc1ccc(O)cc1)NC(=O)[C@H](CO)NC(=O)[C@H](Cc1c[nH]c2ccccc12)NC(=O)Cc1ccccc1 gave a Ki of 0.832 nM.
CCNC(=O)[C@H]1CCCN1C(=O)[C@H](CCCN=C(N)N)NC(=O)[C@H](CC(C)C)NC(=O)[C@@H](Cc1c[nH]c2ccccc12)NC(=O)[C@H](Cc1ccc(O)cc1)NC(=O)[C@H](CO)NC(=O)[C@@H]1CCCN1C(=O)CCc1ccc(F)cc1 gave a Ki of 0.012 nM.
For CC(C)C[C@H](NC(=O)[C@@H](CCCCNC(=O)c1cccnc1)NC(=O)[C@H](Cc1ccc(O)cc1)N(C)C(=O)[C@H](CO)NC(=O)[C@H](Cc1cccc2ccccc12)NC(=O)CCc1ccc(F)cc1)C(=O)N[C@@H](CCCCNC(C)C)C(=O)N1CCC[C@@H]1C(N)=O, the Ki was 0.016 nM.
With CCNC(=O)[C@H]1CCCN1C(=O)[C@H](CCCN=C(N)N)NC(=O)[C@H](CC(C)C)NC(=O)[C@@H](Cc1c[nH]c2ccccc12)NC(=O)[C@H](Cc1ccc(O)cc1)N(C)C(=O)[C@H](CO)NC(=O)[C@H](Cc1c[nH]c2ccccc12)NC(=O)CCc1ccc(Cl)cc1 the Ki was 0.071 nM.
With CCNC(=O)[C@H]1CCCN1C(=O)[C@H](CCCN=C(N)N)NC(=O)[C@H](CC(C)C)NC(=O)[C@@H](Cc1c[nH]c2ccccc12)NC(=O)[C@H](Cc1ccc(O)cc1)N(C)C(=O)[C@H](CO)NC(=O)[C@H](Cc1c[nH]c2ccccc12)NC(=O)CCc1ccc(F)cc1F the Ki was 0.039 nM.
For CCNC(=O)[C@H]1CCCN1C(=O)[C@H](CCCN=C(N)N)NC(=O)[C@H](CC(C)C)NC(=O)[C@@H](Cc1c[nH]c2ccccc12)NC(=O)[C@H](Cc1ccc(O)cc1)NC(=O)[C@@H]1CC(O)CN1C(=O)[C@H](Cc1c[nH]c2ccccc12)NC(=O)CCc1ccc(F)cc1 (some centres not stated), the Ki was 1.29 nM.
